As usually defined, the logP is a log measure of how a compound divides between an organic and an aqueous phase. Usually IC50 stands for the midpoint of a concentration-inhibition curve. Low values mean inhibition by little substance, high ones a need for much substance.

Data set [1] in a line: Partition coefficient (logP). The data set is classed as physicochemical. Conditions: octanol/water.
Data set [2] has as its target T1, Cholesterol side-chain cleavage enzyme, mitochondrial (Bos taurus, UniProt P00189).
T1 sequence (P00189 whole entry): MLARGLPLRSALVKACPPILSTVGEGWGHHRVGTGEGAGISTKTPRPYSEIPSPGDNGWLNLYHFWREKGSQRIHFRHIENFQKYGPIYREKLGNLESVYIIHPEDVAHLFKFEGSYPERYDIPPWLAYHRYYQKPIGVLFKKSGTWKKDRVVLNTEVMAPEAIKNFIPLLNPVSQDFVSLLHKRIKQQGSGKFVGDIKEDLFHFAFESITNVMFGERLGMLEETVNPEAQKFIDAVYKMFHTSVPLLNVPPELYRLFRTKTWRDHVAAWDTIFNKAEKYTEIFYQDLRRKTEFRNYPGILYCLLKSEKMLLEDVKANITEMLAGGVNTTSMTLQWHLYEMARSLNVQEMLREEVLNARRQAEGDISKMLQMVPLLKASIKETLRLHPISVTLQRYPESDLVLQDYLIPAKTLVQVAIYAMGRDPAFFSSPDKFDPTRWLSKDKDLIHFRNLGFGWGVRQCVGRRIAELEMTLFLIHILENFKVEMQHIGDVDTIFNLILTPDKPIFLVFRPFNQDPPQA
In words: Inhibition of bovine desmolase, cytochrome P450 11A1; NI = No Inhibition at maximum concentration tested. An outline of the steps: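 Bovine adrenal cortex mitochondrial fraction as side-chain cleavage enzyme. […] Released [14C]isocaproic acid passes through alumina, which retains the steroid; eluate radioactivity is counted. Compound tested at 5, 10, 20 and 50 μg/mL. IC50 is the concentration that halves control activity, extrapolated when above the top concentration. "None" means no inhibition at the maximum tested.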

A further data set deals with T2, Aromatase (Homo sapiens, UniProt P11511).
T2 sequence (P11511 whole entry): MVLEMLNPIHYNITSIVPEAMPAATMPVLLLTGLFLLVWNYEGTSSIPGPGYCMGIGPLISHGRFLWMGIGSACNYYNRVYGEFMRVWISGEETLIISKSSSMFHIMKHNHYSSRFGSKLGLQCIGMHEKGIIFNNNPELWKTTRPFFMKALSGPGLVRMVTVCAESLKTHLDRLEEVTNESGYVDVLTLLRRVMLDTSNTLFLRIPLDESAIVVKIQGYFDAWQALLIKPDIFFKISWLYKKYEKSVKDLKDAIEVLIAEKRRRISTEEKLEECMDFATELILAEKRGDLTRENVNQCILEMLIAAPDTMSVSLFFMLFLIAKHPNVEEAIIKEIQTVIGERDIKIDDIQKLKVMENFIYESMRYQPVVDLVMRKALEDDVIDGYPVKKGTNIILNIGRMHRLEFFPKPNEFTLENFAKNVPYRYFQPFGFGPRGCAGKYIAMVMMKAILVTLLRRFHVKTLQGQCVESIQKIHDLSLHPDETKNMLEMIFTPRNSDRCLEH

In data set [1], `CCN1C(=O)CCC(CC)(c2ccncc2)C1=O` (stereo not given) yielded a logP of 1.64. In addition, the IC50 result in data set [2] is “No inhibition”.

With `CCCC1(c2ccncc2)CCC(=O)NC1=O` (stereo not given), the logP in data set [1] worked out at 1.13. In data set [2], the IC50 result is on record as “No inhibition”.

Turning to `CCC1(c2ccncc2)CCC(=O)N(C)C1=O` (stereo not given), the IC50 entry in data set [2] is “No inhibition”. `CCCCN1C(=O)CCC(CC)(c2ccncc2)C1=O` (stereo not given) came in with a logP in data set [1] of 2.76. Besides, in data set [2], the IC50 result is listed as “No inhibition”.

For the molecule `CC1(c2ccncc2)CCC(=O)NC1=O` (stereo not given), in data set [2], the IC50 entry is given as “No inhibition”. For the molecule `CCCCCCCC1(c2ccncc2)CCC(=O)NC1=O` (stereo not given), half-maximal inhibition against Aromatase (IC50) required 3.2 µM. Turning to `CCCCCCN1C(=O)CCC(CC)(c2ccncc2)C1=O` (stereo not given), the IC50 result in data set [2] is on record as “No inhibition”. For the molecule `CCCN1C(=O)CCC(CC)(c2ccncc2)C1=O` (stereo not given), in data set [1], the logP amounted to 2.18. For the same molecule, the IC50 result in data set [2] was “No inhibition”.

In data set [1], `CCCCCCC1(c2ccncc2)CCC(=O)NC1=O` (stereo not given) displayed a log partition coefficient (logP) of 2.94. The IC50 result in data set [2] is “No inhibition”; against Aromatase, 3.6 µM. In turn, `CCC1(c2ccncc2)CCC(=O)NC1=O` (stereo not given) [ROGLETIMIDE] displayed a logP in data set [1] of 0.58. Molecule `CCCCCC1(c2ccncc2)CCC(=O)NC1=O` (stereo not given) came in with a logP in data set [1] of 2.26. Besides, the IC50 entry was “No inhibition” in data set [2] and 2.5 µM against Aromatase. Regarding `CCCCC1(c2ccncc2)CCC(=O)NC1=O` (stereo not given), the IC50 entry in data set [2] was “No inhibition”.
